In ChEMBL document CHEMBL4513216, “Probing the Open Global Health Chemical Diversity Library for Multistage-Active Starting Points for Next-Generation Antimalarials” (ACS Infect Dis, 2020):

Experiment: Toxicity liver stage against HepG2, at 10uM
Format: cell-based
Set-up: test concentration 10 uM, cell line HepG2-A16-CD81EGFP
Settings: human, HepG2-A16-CD81EGFP cells; read-out: INHIBITION
Method in brief: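 Uninfected HepG2-A16-CD81EGFP cells, 3 × 10^3 per well, 1536-well, plated on prespotted compound at 10 μM final, parasite-free screening media added to match infected plates; puromycin 10 μM positive, DMSO 0.5% negative; run in parallel with 48 h PbLuc assay at 37 °C, 5% CO2; viability by CellTiter-Glo luminescence, normalized to controls.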

Row | SMILES | cytotoxicity at 10 µM [%]
1 | Cc1cc(C)nc(N2CCCC2c2cccnc2)n1 (stereo unspecified) | 0.997
2 | COc1cc(C)c(C(C)NC(=O)c2cccnc2N(C)C)cc1OC (stereo unspecified) | 1.25
3 | CCCc1nc2c(c(C)c(C)n2CCN(C)C)c(N)c1CC | 12.9
4 | O=C(Nc1ccc2c(c1)OCO2)c1ccc(N2CCCC2)nn1 | 54.7
5 | CS(=O)(=O)N1CCC(CNC(=O)C2CCC2)CC1 | -2.99
6 | COC(=O)N1CCc2ccccc2C1C(=O)NCc1nc(C)no1 (stereo unspecified) | 3.88
7 | O=C(Cn1c(=O)oc2ccccc21)NCC(O)c1ccc2c(c1)CCO2 (stereo unspecified) | -6.81
8 | CCCS(=O)(=O)N1CCc2nc(N3CCOCC3)nc(N(C)C)c2C1 | 15.5
9 | O=C(COC1CCCC1)N1CC[C@H]2OCC[C@@]2(COCC2CC2)C1 | 1.52
10 | N#CCC(=O)NCc1nnc2n1CCN(Cc1ccsc1)C2 | -131
11 | COc1cc(C2SCC(=O)Nc3ccsc32)cc(OC)c1O (stereo unspecified) | 54.7
12 | CCOCCCNC(=O)CN(c1ccc(F)c(F)c1)S(C)(=O)=O | 9.96
13 | O=c1nc(SCc2cccnc2)c2c(n1CCO)CCC2 | -18
14 | COCCC(=O)N1CCN(CCN(C)C)c2ncccc2C1 | -4.11
15 | CCCc1nc(NCCc2ccccc2)c2c(n1)c(C)nn2CC | 20
16 | Cc1nn(CCC(=O)N2CCN(Cc3cnn(C)c3C)CC2)c(C)c1Br | 4.07
17 | CCN1CCN(S(=O)(=O)c2cc(C)c(Cl)cc2Cl)CC1 | -2.67
18 | CCOc1ccc(CN2CCC(c3ccn[nH]3)C2)cc1CO (stereo unspecified) | 0.845
19 | CCN(Cc1ccncc1)CC1(O)CCN(C(=O)c2cccc(C)n2)C1 (stereo unspecified) | -4.08
20 | Cc1ccccc1CN1CCC(c2nn(CCN)c3nccnc23)C1 (stereo unspecified) | -24.3
21 | CN1CCCC(Cc2cncc(C(=O)N3CCOCC3)c2)C1 (stereo unspecified) | 6.32
22 | Cc1nc(C2CCCN2C(=O)CCc2ccc(F)cc2)ncc1C(N)=O (stereo unspecified) | -15.7
23 | CN(Cc1ccc(F)cc1)CC1(O)CCN(C(=O)c2ccsc2)C1 (stereo unspecified) | -28.2

Row | SMILES | cytotoxicity at 10 µM [%]
24 | Cc1noc(C)c1-c1cncc(C2CCCN2Cc2ccncc2)n1 (stereo unspecified) | -7.98
25 | Cc1noc(C)c1-c1cnc(CC2CCN(C(=O)c3cc[nH]n3)C2)cn1 (stereo unspecified) | 3.6
26 | COc1ccc2c(c1)CC(NCc1cccc(OCC(N)=O)c1)CC2 (stereo unspecified) | -40.4
27 | CN(CC1CC1)C(=O)c1cc2c(c(S(N)(=O)=O)c1)CCC2 | -51.1
28 | CC(C)(C)C(=O)NCCC(=O)Nc1cc(C#N)cn1C(C)(C)C | 2.02
29 | CC(C)c1ccccc1OCCNC(=O)N1CCC2(CC1)OCCO2 | 8.75
30 | O=C(Cc1c(F)cccc1Cl)Nc1cccc(N2CCCC2)c1 | -117
31 | OCC1(NCc2cccc(-n3cccn3)c2)CCOCC1 | -139
32 | O=C(NCC(O)c1ccc(Cl)s1)c1ccoc1 (stereo unspecified) | -3.36
33 | Cc1cc(CNc2cc(-c3ccoc3C)nn2CCO)c(C)o1 | -0.598
34 | CSC1(CNC(=O)N(C)Cc2sccc2C)CCOCC1 | -57.4
35 | CN(C)CCn1ccc(NC(=O)NC(C)(C)c2nccs2)n1 | 3.92
36 | C=C(C)CN(CC)C(=O)c1cc(C)ccc1NS(C)(=O)=O | 5.69
37 | CCn1cc(CN2CCN(C(=O)N3CCOCC3)CC2)cn1 | -52.8
38 | Cc1cc(C(=O)NC2CCCOc3cc(Cl)ccc32)n(C)n1 (stereo unspecified) | 1.97
39 | Cc1csc(C2NC3(CCCC3)C(=O)N2CC2CC2)n1 (stereo unspecified) | 3.24
40 | O=C(NCc1cccnc1-n1cncn1)c1cncc(Br)c1 | 10
41 | CCOCC(O)CN1CCN(C(=O)c2ccsc2)CC1 (stereo unspecified) | 5.42
42 | CCN(CC)C(=O)CNC(=O)N1CCC(c2ccccc2)C1 (stereo unspecified) | 2.03
43 | CN(Cc1cnn(C)c1)C(=O)CN1CCCCC1Cn1cncn1 (stereo unspecified) | 17.5
44 | CC(C)c1nnc2n1CC(CNc1cnc3ccccc3n1)CC2 (stereo unspecified) | -37.1
45 | CCN(CCNCc1ccc(C#N)cc1)C1CC1 | -6.54
46 | CN(C)S(=O)(=O)NCC(O)c1cc2ccccc2s1 (stereo unspecified) | -13.2

Row | SMILES | cytotoxicity at 10 µM [%]
47 | CCN(CC)S(=O)(=O)CCNc1nnc(C(C)C)s1 | 7.2
48 | OC(COCc1ccccc1)CN1CCC(Cn2cccn2)CC1 (stereo unspecified) | -1.49
49 | CC(C)(C)C(CCO)NC(=O)Nc1ccccc1 (stereo unspecified) | -3.3
50 | Cn1cc(CCNC(=O)N2CCCc3c(F)cccc32)cn1 | 14.3
51 | COC(=O)CN(Cc1ccccc1C)C(=O)COCC1CC1 | 6.87
52 | COc1ccc(CN(CCC#N)CCN2CCOCC2)cc1OC | -5.79
53 | Cc1ccc2c(c1)OC(C)CN2C(=O)CCc1cccnc1 (stereo unspecified) | -52.8
54 | CC(C)OCCCN1CCCC(c2nc3ccccc3n2C(C)C)C1 (stereo unspecified) | -4.06
55 | CCS(=O)(=O)c1ccc(N2CCC(NC(=O)c3cnn(C)c3)CC2)cc1 | -1.69
56 | CCOc1ccc(C(=O)NS(=O)(=O)c2cncc(Br)c2)cc1OC | -5.07
57 | Cc1nn(C)c(N2CCOCC2)c1CNC(C)c1ccco1 (stereo unspecified) | -17.6
58 | CCCC(C)(C)NC(=O)c1ccc(CC2CC(=O)NC2=O)cc1 (stereo unspecified) | -19.7
59 | N#Cc1ccc(C(=O)N2CC[C@H]3[C@@H]2CCC(=O)N3c2ccccc2)cc1 | 3.99
60 | CC[C@H](C)Nc1nccc(-c2cnc3sc(C)c(C)n3c2=O)n1 | 11.1
61 | Cc1ccc2nc(CN3CCC(O)(Cn4ccnc4)CC3)cc(O)c2c1 | -47.8
62 | Cc1ccsc1C(Cn1ccnc1-c1ccccc1C(=O)O)N(C)C (stereo unspecified) | -2.86
63 | COc1ccc(F)cc1CN1CCCn2nc(CNS(C)(=O)=O)cc2C1 | 2.23
64 | CNc1nc2c(c(C(=O)N3CCCC3)n1)CN(C(=O)C1CCCC1)CC2 | -114
65 | CCCc1cc(=O)[nH]c(-c2cccc(CN3CCCCCC3)c2)n1 | -4.09
66 | COc1cccc(OCC2CCCN(C(=O)c3cnn(C)c3)C2)c1 (stereo unspecified) | -21.4
67 | CCn1c(C2CCCN(C(=O)C(C)(C)OC)C2)nn(CCN(C)C)c1=O (stereo unspecified) | -1.94
68 | O=S1(=O)C[C@@H]2[C@H](C1)N(Cc1ccoc1)CCN2Cc1ccncc1 | -0.452
69 | Cc1nc(N)ncc1C(=O)N1CCCC(CCc2ccccc2F)C1 (stereo unspecified) | -4.96

Row | SMILES | cytotoxicity at 10 µM [%]
70 | O=C(O)C1(n2ccc(-c3ccco3)n2)CCN(Cc2cccs2)CC1 | -125
71 | COc1cccc(-c2noc(-c3ccc(NCCCO)nc3)n2)c1OC | -1.5
72 | O=C(c1ccc(S(=O)(=O)NCC(F)F)cc1)N1CC[C@H]2CNC[C@H]21 | -14
73 | CCCc1cc(CNC(=O)Cc2cc(C)no2)on1 | -1.04
74 | COc1c(C)cnc(CN(C)C2CCOC3(CCOCC3)C2)c1C (stereo unspecified) | -0.971
75 | CCN(C)C[C@@H]1CN(Cc2cccc(Cl)c2)C[C@@H]1CO | 2.45
76 | CN(C)c1ccc(CC(=O)N2C[C@H](C3CC3)[C@@H](N)C2)cc1 | -3.97
77 | Nc1cc(C(=O)NCC2CCN(Cc3cccc(O)c3)C2)ccn1 (stereo unspecified) | -8.69
78 | CCSc1ncc(CN2CC[C@@](O)(COC)C(C)(C)C2)cn1 | -4.05
79 | COCCN(CC1CCCN(C2Cc3ccccc3C2)C1)C(=O)CO (stereo unspecified) | -6.93
80 | O=C(NCCc1cnccn1)C1(N2CCCCC2)Cc2ccccc2C1 | -7.82
81 | Cc1cc(C)c2c(N3CCN(C(=O)N(C)C)CC3)ncnc2n1 | -1.18
82 | CCCNC(=O)c1ccc(S(=O)(=O)NCC2(O)CCCNC2)cc1 (stereo unspecified) | -48.3
83 | O=C(c1cnc(Cc2c(Cl)cccc2Cl)nc1O)N1CCNCC1 | -3.01
84 | O=C(O)C1(Cc2ccccc2Cl)CCN(c2ncnc3[nH]ccc23)CC1 | 11
85 | Cc1ccnc(N2CCN(Cc3ccccc3)CC(O)C2)c1 (stereo unspecified) | -1.88
86 | Cc1nn(C)cc1Cn1c(=O)cnc2ccccc21 | 7.8
87 | COCC(=O)N1CCC(C(=O)N(C)C(C)c2ccon2)CC1 (stereo unspecified) | 1.28
88 | CC(C)NC(=O)c1nc(Cn2c(C(F)(F)F)nc3ccccc32)no1 | 20.7
89 | CCN(CCO)C(=O)C1CCC(=O)N(CCc2cccc(F)c2)C1 (stereo unspecified) | -4.15
90 | CCc1ncc(C(=O)N2CCCN(C3CCCC3)CC2)cn1 | -7.38
91 | Cc1cc(=O)n(CC(=O)Nc2ccc(C(N)=O)cc2)nc1C | -10.9
92 | Cc1cc2c(=O)n3c(nc2s1)CCN(Cc1cnc(C(C)C)nc1)CC3 | 10.5

Row | SMILES | cytotoxicity at 10 µM [%]
93 | Cc1c(C(=O)N2CCCC2c2cnn(C)c2)cnn1-c1ccccc1 (stereo unspecified) | -23.7
94 | CC(C)(NCC(=O)NC(=O)NC1CC1)c1ccc2c(c1)OCO2 | -1.27
95 | Brc1cccc(-c2noc(CN3CCOCC3)n2)c1 | -15.2
96 | NC(=O)c1cc(C2CCCN(CCOc3cccc(F)c3)C2)n[nH]1 (stereo unspecified) | -19.6
97 | COc1ccc(CC(=O)N2CCCC2Cn2cccn2)cc1F (stereo unspecified) | -0.587
98 | Cc1cc(OCC(=O)NS(=O)(=O)c2c(C)noc2C)ccc1Cl | -2.07
99 | COc1ccc(C(O)CNC(=O)Nc2cc(C)nn2C)cc1 (stereo unspecified) | 2.33
100 | Cc1ncsc1C(=O)NC1CCN(Cc2ccc(C#N)cc2)CC1 | -6.46
101 | CC(C)NC(=O)Nc1ccc(CNCc2cccc(C#N)c2)cc1 | -7.15
102 | CCc1nnsc1C(=O)N1CCCN(Cc2nccn2C)CC1 | -4.26
103 | CCC(CN1CCCC1)n1cncc1-c1cnn(-c2ccc(F)cc2)c1 (stereo unspecified) | 5.29
104 | CN1C(=O)C2(CCN(C(=O)c3ccccc3)CC2)c2cccc(F)c21 | 4.74
105 | Cn1nc(C2CCCN(Cc3ccc(F)cc3)C2)c2nccnc21 (stereo unspecified) | -24.8
106 | CCn1nnc2c1C(COCCN(C)C)CN(S(C)(=O)=O)C2 (stereo unspecified) | -2.69
107 | CC(=O)NCC(=O)N1CCn2cc(CN3CCN(C)CC3)nc2C1 | -12.4
108 | O=C(CC1CCCC1)N1CC[C@H]2[C@H]1CCN2c1nncs1 | -3.43
109 | CN1Cc2c(C(=O)NC3CCCCC3)ncn2-c2ccccc2S1(=O)=O | -153
110 | Cc1c(-c2cccs2)nn2c(=O)c3c([nH]c12)CN(C(=O)C1CC1)C3 | -4.02
111 | CN1CCC(n2cc3nc(N)[nH]cc-3c2=O)CC1 | 8.6
